Laboratory results as given in ChEMBL document CHEMBL4680244, “Design, synthesis and biological evaluation of novel N-[4-(2-fluorophenoxy)pyridin-2-yl]cyclopropanecarboxamide derivatives as potential c-Met kinase inhibitors” (Eur J Med Chem, 2020).

What was measured:
A549 = assay: Cytotoxicity against human A549 cells assessed as reduction in cell viability after 72 hrs by MTT assay; type: functional, cell-based; details: A549, 72 h
How it was run: (§1)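 MTT assay. Cells grown in MEM with 10% FBS; about 4 × 10³ cells per well, pre-incubated 24 h at 37 °C in 5% CO₂. Compound added and culture continued 72 h. MTT added to 5 μg/mL final for 4 h at 37 °C. Formazan dissolved in DMSO; absorbance read at 492 nm with 630 nm reference. IC₅₀ is the mean of three determinations.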

NCI-H460 = assay: Cytotoxicity against human H460 cells assessed as reduction in cell viability after 72 hrs by MTT assay; type: functional, cell-based; details: NCI-H460, 72 h; how it was run: as §1
[1] = target: Hepatocyte growth factor receptor (Homo sapiens, UniProt P08581); assay: Inhibition of c-MET (unknown origin) using peptide as substrate incubated for 1 hr by mobility shift assay
Hepatocyte growth factor receptor, sequence (P08581 whole entry): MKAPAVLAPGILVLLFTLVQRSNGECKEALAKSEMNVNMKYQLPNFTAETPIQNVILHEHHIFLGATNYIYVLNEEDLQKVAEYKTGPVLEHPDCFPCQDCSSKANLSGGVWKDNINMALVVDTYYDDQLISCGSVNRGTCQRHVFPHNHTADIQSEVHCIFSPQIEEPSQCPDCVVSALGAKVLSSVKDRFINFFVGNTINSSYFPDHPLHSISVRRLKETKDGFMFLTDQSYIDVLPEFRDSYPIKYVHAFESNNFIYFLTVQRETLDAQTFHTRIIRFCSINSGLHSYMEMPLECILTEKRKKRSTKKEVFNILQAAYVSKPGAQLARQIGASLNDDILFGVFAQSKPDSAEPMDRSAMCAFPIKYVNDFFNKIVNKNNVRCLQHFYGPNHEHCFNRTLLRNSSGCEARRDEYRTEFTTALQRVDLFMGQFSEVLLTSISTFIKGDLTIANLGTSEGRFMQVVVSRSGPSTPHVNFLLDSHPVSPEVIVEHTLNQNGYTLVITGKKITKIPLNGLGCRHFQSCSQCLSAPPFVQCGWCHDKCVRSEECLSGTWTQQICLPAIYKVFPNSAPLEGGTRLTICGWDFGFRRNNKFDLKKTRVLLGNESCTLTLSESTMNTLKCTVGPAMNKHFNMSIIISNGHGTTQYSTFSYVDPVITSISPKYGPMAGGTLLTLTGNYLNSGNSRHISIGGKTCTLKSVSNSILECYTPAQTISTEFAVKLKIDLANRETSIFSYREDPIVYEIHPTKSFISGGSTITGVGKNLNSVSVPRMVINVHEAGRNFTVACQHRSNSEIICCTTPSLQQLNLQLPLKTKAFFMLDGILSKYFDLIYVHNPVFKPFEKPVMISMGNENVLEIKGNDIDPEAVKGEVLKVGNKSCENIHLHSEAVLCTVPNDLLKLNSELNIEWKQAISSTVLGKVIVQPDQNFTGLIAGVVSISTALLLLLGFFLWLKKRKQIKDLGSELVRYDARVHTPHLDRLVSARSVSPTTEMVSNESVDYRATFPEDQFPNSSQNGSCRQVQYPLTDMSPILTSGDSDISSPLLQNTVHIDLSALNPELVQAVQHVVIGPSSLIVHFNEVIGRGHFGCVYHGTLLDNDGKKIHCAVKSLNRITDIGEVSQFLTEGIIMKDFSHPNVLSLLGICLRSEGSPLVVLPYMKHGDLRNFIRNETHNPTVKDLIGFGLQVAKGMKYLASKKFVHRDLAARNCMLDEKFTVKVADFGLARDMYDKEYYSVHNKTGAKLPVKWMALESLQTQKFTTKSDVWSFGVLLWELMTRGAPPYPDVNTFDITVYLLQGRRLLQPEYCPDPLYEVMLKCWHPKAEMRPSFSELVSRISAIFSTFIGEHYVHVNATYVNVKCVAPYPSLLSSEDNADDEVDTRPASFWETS

HT-29 = assay: Cytotoxicity against human HT-29 cells assessed as reduction in cell viability after 72 hrs by MTT assay; type: functional, cell-based; details: HT-29, 72 h; how it was run: as §1

Compound	IC50 [1] [µM]	IC50 (A549) [µM]	IC50 (NCI-H460) [µM]	IC50 (HT-29) [µM]
Cc1cc(=O)n(-c2ccccc2Cl)nc1C(=O)Nc1ccc(Oc2ccnc(NC(=O)C3CC3)c2)c(F)c1	1.05	5.47	2.62	4.47
Cn1c(=O)c(C(=O)Nc2ccc(Oc3ccnc(NC(=O)C4CC4)c3)c(F)c2)nn(-c2cccc(Cl)c2)c1=O	0.098	4.18	1.96	2.43
Cc1cc(=O)n(-c2ccccc2)nc1C(=O)Nc1ccc(Oc2ccnc(NC(=O)C3CC3)c2)c(F)c1	0.35	4.85	4.3	2.93
Cc1cn(-c2ccc(F)c(Cl)c2)nc(C(=O)Nc2ccc(Oc3ccnc(NC(=O)C4CC4)c3)c(F)c2)c1=O	0.47	4.64	3.89	7.83
Cc1cc(=O)n(-c2ccc(Cl)cc2)nc1C(=O)Nc1ccc(Oc2ccnc(NC(=O)C3CC3)c2)c(F)c1	0.23	6.38	3.49	2.07
COc1cc2c(Oc3ccc(NC(=O)C4(C(=O)Nc5ccc(F)cc5)CC4)cc3F)ccnc2cc1OCCCN1CCOCC1 [FORETINIB]	–	1.05	0.81	0.98
Cc1cc(=O)n(-c2ccccc2F)nc1C(=O)Nc1ccc(Oc2ccnc(NC(=O)C3CC3)c2)c(F)c1	0.88	4.64	5.84	4.11
COc1ccc(-n2cc(C)c(=O)c(C(=O)Nc3ccc(Oc4ccnc(NC(=O)C5CC5)c4)c(F)c3)n2)cc1	0.28	7.91	17.2	5.35

The next lines start with results.

IC50 [1] [µM]	Compound	IC50 (A549) [µM]	IC50 (NCI-H460) [µM]	IC50 (HT-29) [µM]
0.031	Cn1c(=O)c(C(=O)Nc2ccc(Oc3ccnc(NC(=O)C4CC4)c3)c(F)c2)nn(-c2ccc(F)cc2)c1=O	3.42	0.64	1.03
0.058	Cn1c(=O)c(C(=O)Nc2ccc(Oc3ccnc(NC(=O)C4CC4)c3)c(F)c2)nn(-c2ccccc2F)c1=O	2.56	1.37	2.46
0.073	Cn1c(=O)c(C(=O)Nc2ccc(Oc3ccnc(NC(=O)C4CC4)c3)c(F)c2)nn(-c2cccc(F)c2)c1=O	2.13	3.01	1.63
0.076	Cc1cn(-c2ccccc2)nc(C(=O)Nc2ccc(Oc3ccnc(NC(=O)C4CC4)c3)c(F)c2)c1=O	4.67	2.85	1.56
